Reference: the EternaBench riboswitch data

Test system: MS2 coat protein
Assay: apparent Kd, MS2 coat protein; higher = weaker binding; RNA-MaP array; FMN 200 µM where present
Summary of the method: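 Designs were transcribed by stalled E. coli RNA polymerase on Illumina sequencing-chip clusters. They were titrated with SNAP-549-labelled MS2 coat protein from 0.7 or 1.5 nM, doubling to 3 µM, without and then with constant ligand. Buffer: 100 mM Tris-HCl pH 7.5, 80 mM KCl, 4 mM MgCl2, BSA, DTT, yeast tRNA, Tween-20. Green signal was normalised to red-channel RNA signal and control-cluster median Fmax. Apparent Kd is the median of filtered per-cluster binding-curve fits.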

[1] = designed as: OFF switch for flavin mononucleotide, no ligand
[2] = ligand present: flavin mononucleotide, designed as: OFF switch for flavin mononucleotide
[3] = designed as: ON switch for flavin mononucleotide, no ligand
[4] = ligand present: flavin mononucleotide, designed as: ON switch for flavin mononucleotide

Sequence | apparent Kd [1] [nM] | apparent Kd [2] [nM] | apparent Kd [3] [nM] | apparent Kd [4] [nM]
AAUAUAAAGAGCUGGUACUCAAUAACAUGAGGAUCACCCAUGUAGGAUAUCAGCACGAUAAGUGCUGAGAAGGACAUCCAGCUC | 16.6 | 29.4 | – | –
AAUAUAAGAGCUGGAAAUACUCAAACAUGAGGAUCACCCAUGUAGGAUAUCAGCACGAUAAGUGCUGAGAAGGACAUCCAGCUC | 15 | 15.4 | – | –
AAUAUGAGCUGGAAUAACCUCAAAACAUGAGGAUCACCCAUGUAGGAUAUCAGCACGAUAAGUGCUGAGAAGGACAACCAGCUC | 13.9 | 18.1 | – | –
AAUCGCAGUGCAGGAUAUCCAAGGUUUGGCGAAGGAGAAGGGCAUGCGACAUGAGGAUCACCCAUGUAAAGUAUGGCGUCCUCU | 231 | 117 | – | –
AAUCUGUGAGGAUAUGGUGAGUAGUGCCUGAGCGCUGCUCACCAGAAGGCACAUGAGGAUCACCCAUGUAUGAA | 31.2 | 99.6 | – | –
AAUCUGUGAGGAUAUGGUGAGUAGUGCCUGAGCGCUGCUCACCAGAAGGCACAUGAGGAUCACCCAUGUAUGAC | 34.2 | 153 | – | –
AAUGAGUUUCUCACACUGUUCACAUGAGGAUCACCCAUGUACAGAAGGUAGAGACUUCCGGUCGCUAAGGAUAUGUAGAGGGUC | 5.05 | 6.01 | – | –
AAUGUUGUUGUGAGGAUAUCGUAGUUAUUUUGAAACGAGAAGGCACAUGAGGAUCACCCAUGUUUGUUGAUGGU | 22.9 | 47.9 | – | –
AAUGUUUGAUUCCACUUAUACAUGAGGAUCACCCAUGUUAUCGAGGAUAUGCAUUAAAGUGUUUAGCAGAAGGCGAUGUAAUUG | 7.42 | 23.6 | – | –
AAUUAGGUCACAGGAUAUACAACAUCCAAUGCUGUAGAAGGGUGUCACAAUCAUAGCUGACAUGAGGAUCACCCAUGUAUCCAC | – | – | 202 | 106
AAUUCACAUGAGGAUCACCCAUGUCAGGAUAUGCUGACGCGGGUUUCGGUGCGUGUUGGCAGAAGGGACAGCUA | 193 | 204 | – | –
AAUUCACAUGAGGAUCACCCAUGUCAGGAUAUGGUUUUAUUUUUUUCUUUUCUUGAUUCCAGAAGGGACAGCUA | 108 | 59.2 | – | –
AAUUGACACGUAGGAUAUCGCUCUAAUUUAACACGAGAAGGACGUACAUGAGGAUCACCCAUGUUAAAUGGUGUAGAUUAGUUG | 30.9 | 88 | – | –
AAUUUACAGGGAGGAUAUACAUGAGGAUCACCCAUGUAAUCAUAUGAUAUUUUUUUUGUAUGAGUGUAGAAGGCCCAAAUACCA | 11.5 | 13 | – | –
AAUUUACAGGGAGGAUAUACAUGAGGAUCACCCAUGUAAUCAUAUGAUAUUUUUUUUGUAUGAGUGUAGAAGGCCCAACUACCA | 10.7 | 11 | – | –
AAUUUACAUGAGGAUCACCCAUGUGAGGAUAUACACACAUGCUUGUUAUUGCGUGUGUGUAGAAGGCGCGUGAU | 97.3 | 153 | – | –
AAUUUACAUGAGGAUCACCCAUGUGAGGAUAUGAUACUAUGUACUUCGGUACAUAGUAUCAGAAGGCAUGUGGG | 27.2 | 21.4 | – | –
ACAAAAUUGAUCCAAUUUACCAACAUGAGGAUCACCCAUGUGCAGGAUAUGCUAAAGAUGAAUAAGCAGAAGGGCAAAUACAUA | 239 | 708 | – | –
ACAAAGAGCCAAGGAUAUACGUCGUCGAGCCCUCCCGUAGUGGCCAGCACAUGAGGAUCACCCAUGUAGAAGGUGGCUGUAGUC | 20.1 | 38.5 | – | –
ACACAGCAAGGAUAUACAUGAGGAUCACCCAUGUGGUGGCCGUUACGGUAGGACUAGUGUAGAAGGUGCAGUGG | 519 | 177 | – | –
ACACGACAUGAGGAUCACCCAUGUGAGGAUAUCGAACUCAACUAAGCACAAAGUAACCCGAGAAGGCACACAAU | 25.1 | 24.1 | – | –
ACACGGUAUGUAGGAUAUGCAUAGCAUUGCUAUGCAGAAGGACAUGAGGAUCACCCAUGUAUGUAUUCCAUACUAAUCCCGUGA | 5.78 | 5.88 | – | –
ACACUCUAUGCAGGAUAUCGAGCCUGGGCCUUGUUUUUUGUAAACAUGAGGAUCACCCAUGUCUUCGAGAAGGGCAUAACACCG | 372 | 136 | – | –
ACAGCGUGAGGAUAUACAUGAGGAUCACCCAUGUAUGGCAGGUUAUCCUGUCGUAAGUGUAGAAGGCACGCUGU | 20.4 | 58.5 | – | –
ACAGCGUGAGGAUAUACAUGAGGAUCACCCAUGUAUGGCAGGUUAUCCUGUCGUAUGUGUAGAAGGCACGCUGU | 60.3 | 73.7 | – | –
ACAGCGUGAGGAUAUACAUGAGGAUCACCCAUGUGUGGCAGGUUAUCCUGUCAUGAGUGUAGAAGGCACGCUGU | 30 | 90.7 | – | –
ACAUACAUUCGAGGAUAUCGGUGAUUUAUUUUACGAGAAGGCGAUUUAAGAUUUAUUAUUUUAGACAUGAGGAUCACCCAUGUA | – | – | 27.7 | 24.5
ACAUACUUUCGAGGAUAUCGGUGAUAUAUUUAACGAGAAGGCGAUAAAAGAUAUAAACUUAUAGACAUGAGGAUCACCCAUGUA | – | – | 27.4 | 27.1
